pIC50: −log10 of the molar value. Activity calls are given as the source filed them. No cut-off for these calls is given here.
How the values were obtained:
[1] = test system: Mus musculus; test: Biodistribution in nu/nu mouse at 24 umol/kg, ip followed by irradiation with diode laser light for 1.5 hrs by optical imaging analysis; assay type: ADME, organism-based; details: in vivo, TDE = time-dependent effect
Procedure, shortened: (§1)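 The FRET probe was formulated as a Tween 80 paste, extracted into 5% dextrose, filtered, and quantified by CMP absorbance. It was given at 24 μmol/kg ip. At 1.5 h the neck region was irradiated with a 690 nm diode laser at 500 mW/cm2. Mice were under 2.5% isoflurane anesthesia, and fluorescence images were taken after 0, 10, 20 and 30 min irradiation.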

[2] = test system: Mus musculus; test: Biodistribution in nu/nu mouse at 24 umol/kg, ip followed by irradiation with diode laser light for 1.5 hrs measured after 10 to 30 mins by optical imaging analysis; assay type: ADME, organism-based; details: in vivo; procedure, shortened: as §1
[3] = test system: MCF7; test: Ratio of IC50 for darktoxicity against human MCF7 cells to IC50 for cytotoxicity against human MCF7 cells in presence of diode laser light; assay type: functional
[4] = test system: MCF7; test: Cytotoxicity against human MCF7 cells incubated for 24 hrs followed by irradiated with diode laser light for 30 mins; assay type: functional, cell-based; details: MCF7, light or radiation study
Procedure, shortened: (§2)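 MCF-7 cells were grown in α-MEM with 10% bovine growth serum, seeded at 5000/well and grown 24 h at 37 °C, 5% CO2. Compounds were diluted from 2 mM DMSO stocks into medium and incubated 24 h. Phototoxicity plates were shaken and irradiated at 690 nm, 5.6 mW/cm2 for 30 min. Dark plates were kept unlit for 30 min. After 3 days, MTT viability was read at A570 minus A650 and expressed as % of untreated.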

[5] = test system: MCF7; test: Darktoxicity against human MCF7 cells incubated for 24 hrs followed by 30 mins incubation in dark measured after 3 days by MTT assay; assay type: cell-based; procedure, shortened: as §2
[6] = molecular target: T1, Tubulin (Homo sapiens) (UniProt P68371+Q9H4B7+P0DPH7+P68366+Q13509+Q71U36+P04350+Q3ZCM7+P07437+P68363+Q9BQE3+Q6PEY2+Q13885+Q9BVA1+Q9BUF5); test: Inhibition of tubulin polymerization (unknown origin) at 3 uM after 1 hr by fluorescence plate reader analysis; assay type: protein-complex assay
Procedure, shortened: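 Kit-based fluorescence assay: tubulin plus GTP in buffer with test agent at 3 μM final, incubated at 37 °C. Polymerization was monitored kinetically at ex 360/em 450 nm against a vehicle-only control. Inhibition was assessed after 1 h incubation, as mean ± SD of three experiments.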

[7] = molecular target: T1, Tubulin (Homo sapiens); test: Inhibition of tubulin polymerization (unknown origin) at 3 uM after 20 mins by fluorescence plate reader analysis; assay type: protein-complex assay
[8] = molecular target: T1, Tubulin (Homo sapiens); test: Inhibition of tubulin polymerization (unknown origin) at 3 uM after 1 hr by fluorescence plate reader analysis
[9] = test system: Colon 26 (Mus musculus); test: Prodrug conversion in mouse Colon 26 cells assessed as death of neighboring cells at 5 uM incubated for 24 hrs followed by irradiation with diode laser light for 15 mins measured after 48 hrs by Calcein AM live cell staining assay; details: colon 26, 5 µM
[10] = test system: Colon 26; test: Antitumor activity against mouse Colon 26 cells allografted in BALB/c mouse at 4 umol/kg, ip qd for 2 days measured 30 mins post irradiation with diode laser light; assay type: functional, organism-based
Procedure, shortened: (§3)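 Colon 26 cells (2 × 10^6 in PBS) were implanted sc in the lower back-neck of 4–6-week-old BALB/c mice. Mice were used once tumors reached 3–5 mm diameter. Doses came from DMSO stocks diluted in 1% Tween 80/5% dextrose and filtered, given as 200 μL ip daily on days 0, 1 and 2. After 1.5 h mice were anesthetized (ketamine/xylazine) and tumors irradiated at 690 nm, 200 mW/cm2 for 30 min (360 J/cm2). Tumor volume was lw2/2 by caliper, and body weight was followed. Groups had six mice; control had three.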

[11] = test system: Colon 26; test: Antitumor activity against mouse Colon 26 cells allografted in BALB/c mouse at 2 umol/kg, ip qd for 2 days measured 30 mins post irradiation with diode laser light; assay type: functional, organism-based; procedure, shortened: as §3
[12] = test system: Mus musculus; test: Toxicity in mouse Colon 26 cells allografted BALB/c mouse assessed as change in body weight at 2 to 4 umol/kg, ip qd for 2 days measured 30 mins post irradiation with diode laser light; assay type: organism-based; details: in vivo; procedure, shortened: as §3
[13] = test system: Colon 26 (Mus musculus); test: Prodrug conversion in mouse Colon 26 cells assessed as death of neighboring cells at 50 nM incubated for 24 hrs followed by irradiation with diode laser light for 15 mins measured after 48 hrs by Calcein AM live cell staining assay; details: colon 26, 0.05 µM

inhibition [6] | inhibition [7] | Structure (SMILES) | Ratio IC50 [3] | pIC50 [4] | pIC50 [5] | also measured
– | – | CCN(CC)c1ccc2c(-c3ccccc3C(=O)OCN3CCN(/C=C/OC(=O)COc4ccc(-c5c6nc(c(-c7ccccc7)c7ccc(s7)c(-c7ccccc7)c7nc(c(-c8ccccc8)c8ccc5s8)C=C7)C=C6)cc4)CC3)c3ccc(=[N+](CC)CC)cc-3oc2c1.[Cl-] | – | – | – | Drug uptake [1]: tde; Drug uptake [2]: Active
9% | inactive | COc1ccc(/C=C\c2cc(OC)c(OC)c(OC)c2)cc1OCCCN1CCN(C(=O)COc2ccc(-c3c4nc(c(-c5ccccc5)c5ccc(s5)c(-c5ccccc5)c5nc(c(-c6ccccc6)c6ccc3s6)C=C5)C=C4)cc2)CC1 | 1.7 | 5.97 | 5.74 | –
– | – | COc1ccc(/C=C\c2cc(OC)c(OC)c(OC)c2)cc1O [COMBRETASTATIN A4] | – | – | 8.05 | –
– | – | CC(=O)O[C@H]1C(=O)[C@@]2(C)[C@H]([C@H](OC(=O)c3ccccc3)[C@]3(O)C[C@H](OC(=O)[C@H](O)[C@@H](NC(=O)c4ccccc4)c4ccccc4)C(C)=C1C3(C)C)[C@]1(OC(C)=O)CO[C@@H]1C[C@@H]2O | – | – | – | inhibition [8]: Active
– | – | O=C(O)COc1ccc(-c2c3nc(c(-c4ccccc4)c4ccc(s4)c(-c4cccs4)c4nc(c(-c5ccc(OCC(=O)O)cc5)c5ccc2s5)C=C4)C=C3)cc1 | – | – | – | Drug metabolism [9]: Not Active
6% | inactive | COc1ccc(/C=C\c2cc(OC)c(OC)c(OC)c2)cc1OC(=O)/C=C/N1CCC(COC(=O)COc2ccc(-c3c4nc(c(-c5ccccc5)c5ccc(s5)c(-c5ccccc5)c5nc(c(-c6ccccc6)c6ccc3s6)C=C5)C=C4)cc2)CC1 | 6 | 7.55 | 6.79 | Activity [10]: Active; Activity [11]: Active; Activity [12]: Non-toxic; Drug metabolism [13]: Active

Reference: ChEMBL document CHEMBL2375295, “Site-specific and far-red-light-activatable prodrug of combretastatin A-4 using photo-unclick chemistry” (J Med Chem, 2013)
